Test results: ChEMBL document CHEMBL1914423, “New imidazo[2,1-b]thiazole derivatives: synthesis, in vitro anticancer evaluation, and in silico studies” (Eur J Med Chem, 2011)

How the values were obtained:
Format in all cases: functional
CCRF-CEM = test: Anticancer activity against human CCRF-CEM cells after 48 hrs by SRB assay
How it was run: (§1)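 NCI five-dose screen. Cells in RPMI 1640 with 5% FBS and 2 mM L-glutamine, seeded at 5000–40,000 cells/well according to doubling time, then pre-incubated 24 h at 37 °C in 5% CO2. Drugs dissolved in DMSO, five concentrations by 10-fold or 1/2-log dilution. Cells fixed with TCA, SRB-stained, A515 read. IC50 solved from [(Ti−Tz)/(C−Tz)]×100 = 50.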

HL-60(TB) = test: Anticancer activity against human HL-60(TB) cells after 48 hrs by SRB assay; conditions: HL-60, 48 h
How it was run: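 NCI-60 five-dose screen. Cells grown in RPMI 1640 with 5% FBS and 2 mM L-glutamine, seeded at 5000–40,000 cells/well, and held 24 h at 37 °C and 5% CO₂ before drug. DMSO stocks were diluted into five concentrations (10-fold or ½-log steps). Settled suspension cells were fixed with cold TCA, SRB-stained, and read at 515 nm. […] was taken where [(Ti−Tz)/(C−Tz)]×100 = 50.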

K562 = test: Anticancer activity against human K562 cells after 48 hrs by SRB assay; conditions: K562, 48 h; how it was run: as §1
A549 = test: Anticancer activity against human A549 cells after 48 hrs by SRB assay; conditions: A549, 48 h; how it was run: as §1
NCI-H226 = test: Anticancer activity against human NCI-H226 cells after 48 hrs by SRB assay; conditions: NCI-H226, 48 h
NCI-H460 = test: Anticancer activity against human NCI-H460 cells after 48 hrs by SRB assay; conditions: NCI-H460, 48 h
HCC 2998 = test: Anticancer activity against human HCC2998 cells after 48 hrs by SRB assay; conditions: HCC 2998, 48 h; how it was run: as §1
HCT-116 = test: Anticancer activity against human HCT116 cells after 48 hrs by SRB assay; conditions: HCT-116, 48 h; how it was run: as §1
KM12 = test: Anticancer activity against human KM12 cells after 48 hrs by SRB assay; conditions: KM12, 48 h; how it was run: as §1
SF-295 = test: Anticancer activity against human SF295 cells after 48 hrs by SRB assay; conditions: SF-295, 48 h
SNB-19 = test: Anticancer activity against human SNB19 cells after 48 hrs by SRB assay; conditions: SNB-19, 48 h
U-251 = test: Anticancer activity against human U251 cells after 48 hrs by SRB assay; conditions: U-251, 48 h
How it was run: (§2)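 NCI-60 five-dose mode: cells in RPMI 1640 with 5% FBS and 2 mM glutamine, plated at 5000–40,000 cells/well, and preincubated 24 h, with time-zero plates TCA-fixed. Drug given at five concentrations (10-fold or ½-log serial dilutions). Cold TCA fixation 60 min at 4 °C, SRB stain, Tris solubilization, A515. IC50 taken where [(Ti−Tz)/(C−Tz)]×100 = 50.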

LOX IMVI = test: Anticancer activity against human LOXIMVI cells after 48 hrs by SRB assay; how it was run: as §1
M14 = test: Anticancer activity against human M14 cells after 48 hrs by SRB assay; conditions: M14, 48 h; how it was run: as §1
SK-MEL-5 = test: Anticancer activity against human SK-MEL-5 cells after 48 hrs by SRB assay; conditions: SK-MEL-5, 48 h
UACC-62 = test: Anticancer activity against human UACC62 cells after 48 hrs by SRB assay; conditions: UACC-62, 48 h; how it was run: as §2
IGROV-1 = test: Anticancer activity against human IGROV1 cells after 48 hrs by SRB assay; conditions: IGROV-1, 48 h; how it was run: as §1
OVCAR-4 = test: Anticancer activity against human OVCAR4 cells after 48 hrs by SRB assay; conditions: OVCAR-4, 48 h
OVCAR-5 = test: Anticancer activity against human OVCAR5 cells after 48 hrs by SRB assay; conditions: OVCAR-5, 48 h
NCI/ADR-RES = test: Anticancer activity against human NCI/ADR-RES cells after 48 hrs by SRB assay
A498 = test: Anticancer activity against human A498 cells after 48 hrs by SRB assay; conditions: A498, 48 h; how it was run: as §1
ACHN = test: Anticancer activity against human ACHN cells after 48 hrs by SRB assay; how it was run: as §1
RXF 393 = test: Anticancer activity against human RXF393 cells after 48 hrs by SRB assay; conditions: RXF 393, 48 h
SN12C = test: Anticancer activity against human SN12C cells after 48 hrs by SRB assay
UO-31 = test: Anticancer activity against human UO31 cells after 48 hrs by SRB assay; conditions: UO-31, 48 h; how it was run: as §2
DU-145 = test: Anticancer activity against human DU145 cells after 48 hrs by SRB assay; conditions: DU-145, 48 h; how it was run: as §1
MCF7 = test: Anticancer activity against human MCF7 cells after 48 hrs by SRB assay; conditions: MCF7, 48 h; how it was run: as §1
[1] = Anticancer activity against human Hs 578T cells after 48 hrs by SRB assay; how it was run: as §1
[2] = read-out: LC50 (the source's name)

O=C(NCCNc1nccc(-c2c(-c3cccc(O)c3)nc3sccn23)n1)Nc1cccc(C(F)(F)F)c1
GI50 (CCRF-CEM): 3.25 µM
TGI (CCRF-CEM): 13.7 µM
CC50 (CCRF-CEM; [2]): > 100 µM
GI50 (HL-60(TB)): 2.85 µM
LC50 (HL-60(TB)): > 100 µM
TGI (HL-60(TB)): 6.03 µM
GI50 (K562): 3.42 µM
TGI (K562): 57.1 µM
CC50 (K562; [2]): > 100 µM
GI50 (A549): 2.98 µM
LC50 (concentration giving 50% net tumour cell kill) (A549): > 100 µM
TGI (A549): 8.44 µM
GI50 (NCI-H226): 9.99 µM
LC50 (concentration killing 50% of tumour cells) (NCI-H226): 81 µM
TGI (NCI-H226): 28.5 µM
GI50 (NCI-H460): 4.79 µM
LC50 (NCI-H460): 83.5 µM
TGI (NCI-H460): 20.8 µM
GI50 (HCC 2998): 2.68 µM
TGI (HCC 2998): 5.77 µM
CC50 (HCC 2998; [2]): 74.9 µM
GI50 (HCT-116): 3.58 µM
TGI (HCT-116): 11.5 µM
CC50 (HCT-116; [2]): 74.3 µM
GI50 (KM12): 2.78 µM
TGI (KM12): 6.98 µM
CC50 (KM12; [2]): 29.9 µM
GI50 (SF-295): 4.16 µM
TGI (SF-295): 29.7 µM
CC50 (SF-295; [2]): > 100 µM
GI50 (SNB-19): 5.08 µM
TGI (SNB-19): 36.2 µM
CC50 (SNB-19; [2]): > 100 µM
GI50 (U-251): 4.95 µM
TGI (U-251): 23.6 µM
CC50 (U-251; [2]): > 100 µM
GI50 (LOX IMVI): 4.05 µM
TGI (LOX IMVI): 26.2 µM
CC50 (LOX IMVI; [2]): > 100 µM
GI50 (M14): 1.79 µM
TGI (M14): 3.39 µM
CC50 (M14; [2]): 6.41 µM
GI50 (SK-MEL-5): 2.62 µM
TGI (SK-MEL-5): 8.43 µM
CC50 (SK-MEL-5; [2]): 28.9 µM
GI50 (UACC-62): 1.94 µM
TGI (UACC-62): 6.51 µM
CC50 (UACC-62; [2]): 28.2 µM
GI50 (IGROV-1): 3.48 µM
TGI (IGROV-1): 13.1 µM
CC50 (IGROV-1; [2]): 93.4 µM
GI50 (OVCAR-4): 3.97 µM
TGI (OVCAR-4): 14.2 µM
CC50 (OVCAR-4; [2]): 39.7 µM
GI50 (OVCAR-5): 16.3 µM
TGI (OVCAR-5): 65.3 µM
CC50 (OVCAR-5; [2]): > 100 µM
GI50 (NCI/ADR-RES): 26.9 µM
TGI (NCI/ADR-RES): > 100 µM
CC50 (NCI/ADR-RES; [2]): > 100 µM
GI50 (A498): 7.33 µM
TGI (A498): 32.6 µM
CC50 (A498; [2]): > 100 µM
GI50 (ACHN): 5.79 µM
TGI (ACHN): 45.7 µM
CC50 (ACHN; [2]): > 100 µM
GI50 (RXF 393): 2.41 µM
TGI (RXF 393): 5.1 µM
CC50 (RXF 393; [2]): 12.9 µM
GI50 (SN12C): 3.42 µM
TGI (SN12C): 20 µM
CC50 (SN12C; [2]): > 100 µM
GI50 (UO-31): 3.25 µM
TGI (UO-31): 16.8 µM
CC50 (UO-31; [2]): 98.1 µM
GI50 (DU-145): 5.37 µM
TGI (DU-145): 30 µM
CC50 (DU-145; [2]): > 100 µM
GI50 (MCF7): 3.57 µM
TGI (MCF7): 16 µM
CC50 (MCF7; [2]): 78.1 µM
GI50 [1]: 3.56 µM
TGI [1]: 17.8 µM
CC50 [1, 2]: > 100 µM
